# Screens deposited in PubChem BioAssay by several laboratories.
# An excerpt weighted towards active compounds, which were near 5.4% of everything screened.
# Mdm2 MdmX PPI: inhibitors of human Mdm2-MdmX association, primary screen, cell-based, luminescence, split luciferase, SaOS-2, uHTS; SaOS-2 split-luciferase Mdm2/MdmX complementation; inhibition, % at 8 µM; Protein Mdm4 (Homo sapiens) + E3 ubiquitin-protein ligase Mdm2 (Homo sapiens), …; AID 485346, 2010; 3% of 330,000 active;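 active = inhibition of at least 50% at 8 µM in the primary screen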
# Target sequence (O15151 whole entry, looked up): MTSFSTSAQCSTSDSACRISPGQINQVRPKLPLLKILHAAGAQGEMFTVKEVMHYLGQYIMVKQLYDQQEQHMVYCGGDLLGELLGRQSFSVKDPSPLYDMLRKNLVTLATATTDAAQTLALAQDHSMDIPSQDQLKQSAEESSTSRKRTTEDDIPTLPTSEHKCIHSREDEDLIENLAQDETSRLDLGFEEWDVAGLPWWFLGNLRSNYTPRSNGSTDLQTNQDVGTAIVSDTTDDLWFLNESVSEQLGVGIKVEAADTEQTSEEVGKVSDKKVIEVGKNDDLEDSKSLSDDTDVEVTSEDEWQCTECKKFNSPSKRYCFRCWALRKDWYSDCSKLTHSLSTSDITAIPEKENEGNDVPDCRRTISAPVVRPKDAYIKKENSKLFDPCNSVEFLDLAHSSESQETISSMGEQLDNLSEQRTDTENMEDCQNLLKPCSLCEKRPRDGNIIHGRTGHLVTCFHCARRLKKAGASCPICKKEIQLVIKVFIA
# Target sequence (Q00987 whole entry, looked up): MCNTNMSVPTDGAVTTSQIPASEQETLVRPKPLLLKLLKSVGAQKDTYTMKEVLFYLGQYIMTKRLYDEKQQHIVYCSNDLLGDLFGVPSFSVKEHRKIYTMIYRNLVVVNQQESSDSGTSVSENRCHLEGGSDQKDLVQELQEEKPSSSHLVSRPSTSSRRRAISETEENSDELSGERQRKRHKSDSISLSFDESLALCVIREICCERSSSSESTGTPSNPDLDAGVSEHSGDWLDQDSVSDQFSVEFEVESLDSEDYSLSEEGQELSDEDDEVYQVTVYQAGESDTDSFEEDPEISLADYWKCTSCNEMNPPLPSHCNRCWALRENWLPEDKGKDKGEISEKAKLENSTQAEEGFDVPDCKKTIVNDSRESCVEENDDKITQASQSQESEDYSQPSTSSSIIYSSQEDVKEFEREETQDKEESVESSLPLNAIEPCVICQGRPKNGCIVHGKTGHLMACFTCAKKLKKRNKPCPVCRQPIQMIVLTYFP
# SKKanGAS inh: S. pyogenes SKKanGAS growth inhibitors in kanamycin, primary screen, streptokinase expression inhibitor project, SKKanGAS strain, BacTiter-Glo luminescence; 6 h; inhibition, % at 7.5 µM; 1.3% of 300,000 active;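 active = mean replicate score, as percent of positive control median, at least 50; inconclusive = mean below 50 but one replicate at or above 50; inactive = mean and every replicate below 50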;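 note: strain carries kanamycin resistance gene driven by streptokinase promoter and grows in 40 µg/ml kanamycin; loss of luminescence reflects streptokinase promoter inhibition or plain growth inhibition; 0% = median of DMSO wells and 100% = positive control at its reference dose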
# CSC inhib: cancer stem cell viability inhibitors, primary screen, luminescence; cancer stem cell-like cells viability; inhibition, % at 7.5 µM; 1.1% of 300,000 active; AID 2717, 2010; in the data active = inhibition above about 75%; inconclusive = no clear call, values can overlap the other calls; tested in HMLE shEcad cells
# aSyn 5UTR inh: MLPCN primary screen, SNCA 5' untranslated region; alpha-synuclein 5'UTR reporter, inhibitor activity; inhibition, % (tested at 7.5 µM); 0.82% of 300,000 active; AID 1813, 2009; in the data active = inhibition above about 60%; inconclusive = no clear call, values can overlap the other calls;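 note: H4 neuroglioblastoma cells stably carrying SNCA 5'UTR luciferase fusion; 0% = DMSO wells and 100% = positive control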
# T cruzi inh: inhibitors of intracellular T. cruzi growth, primary screen, luminescence, NIH3T3 host cells | T. cruzi beta-gal in NIH3T3, 90 h | inhibition, % (test concentration not listed) | 1.4% of 300,000 active | AID 1885, 2009;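 active = mean inhibition across valid replicates above about 55%, limit read from the data; inconclusive = mean below that limit but half or more replicates reach it; inactive = mean below it, under half of replicates reach it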;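 note: signal also drops with host cell toxicity which is not excluded here; 0% = plate median of DMSO wells and 100% = zero luminescence signal; higher percent means less beta-gal luminescence so fewer parasites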
#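 System: mouse NIH/3T3 fibroblasts infected with β-gal-expressing T. cruzi Tulahuen C4 / Input: NIH/3T3 cells, 5,000 per well / Buffer or medium: Low-serum DMEM with 2% FBS / Probe or stimulus: 5000 reporter trypomastigotes per well / Schedule: ≥90 h infection period, 3 h prior cell attachment / Measured by: GalScreen luminescence, 60 min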
# Numbers without * were called inactive; ? = inconclusive; . = no result given; ! = not active in a repeat.
SMILES,Mdm2 MdmX PPI,SKKanGAS inh,CSC inhib,aSyn 5UTR inh,T cruzi inh
CC(C)=CCc1c(-c2ccc(O)cc2O)oc2c3c(cc(O)c2c1=O)OC(C)(C)C=C3,34.5,107.9*,4.7,-9.8,21.4
CCn1c(SCC(=O)Nc2sc3c(c2C#N)CCCC3)nnc1-c1ccco1,-25.3,8.9,0.5,-2.5,54.7*
O=C(N/N=C/c1ccccc1F)NC12CC3CC(CC(C3)C1)C2,-34.9,22.2,6.9,-114.8,56.8*
CCCc1cc(C(=O)O)c2ccccc2n1,17.3,3.9,6.8,-5.5,-22.3
COCC(=O)Nc1ccc(N2CCCC2)c(S(=O)(=O)Nc2ccccc2OC)c1,-13.1,.,.,.,.
CCC(=O)N(CCC(Cc1ccccc1)c1ccco1)Cc1ccco1 (centres undefined),6.4,6.4,.,-2.8,6.1
O=C(NNC(=O)c1cc(-c2ccccc2)nc2ccccc12)c1csc(N2CCOCC2)n1,1.8,-8.9,11.7,0.7,0.2
CCOc1cccc(/C=C(/C#N)c2nc3ccccc3[nH]2)c1OCC(=O)O,-2.5,-3.4,-2.8,-20.6,-5.2
COc1ccc(S(=O)(=O)Nc2cccc(S(=O)(=O)N3CCCCCC3)c2)cc1,.,4.1,-6.8,6.4,2.1
Cn1c(=N)n(CC(=O)O)c2ccccc21,11.1,-1.7,-10.0,-9.5,4.8
CC[C@H]1OC(=O)[C@H](C)[C@@H](O[C@H]2C[C@@](C)(OC)[C@@H](O)[C@H](C)O2)[C@H](C)[C@@H](O[C@@H]2O[C@H](C)C[C@H](N(C)C)[C@H]2O)[C@](C)(O)C[C@@H](C)CN(C)[C@H](C)[C@@H](O)[C@]1(C)O,46.1,110.5*,-0.9,-32.7,2.4
COc1ccc(C#Cc2ccc3c(c2)c(=O)c2ccccc2n3C)cc1,4.8,91.3*,32.6,-124.6,43.5
COc1ccccc1CNC(=O)c1ccccc1C(=O)NC(CC(C)C)C(=O)NCc1ccccc1OC (centres undefined),25.2,-2.8,-11.2,10.8,2.4
NNc1nc(Nc2ccc([N+](=O)[O-])cc2)nc(N2CCCCCC2)n1,3.5,81.6*,1.0,-41.3,49.4
O=C(CSc1ccc2nnc(CCNC(=O)c3ccccc3)n2n1)NC1CCCC1,3.2,0.2,-17.5,15.6,-6.2
CS(=O)(=O)N1CCN(c2ccc(NC(=O)c3ccc([N+](=O)[O-])o3)cc2)CC1,.,0.5,.,72.2*,3.8
COC(=O)c1cc(OC(=O)c2ccc(=O)[nH]c2)cc(C(=O)OC)c1,10.1,3.1,-20.0,-0.5,-9.5
CC[C@@H]1CC=C[C@H]2[C@H]1C(=O)N(Cc1ccccc1)[C@H]2c1ccc(OC)c(Cl)c1,37.7,59.0*,76.6*,20.7,24.2
Cc1cc(C(=O)N2CCN(c3ncccn3)CC2)nn1C,24.0,3.4,-5.9,28.4,-10.5
COc1ccc(Nc2nnc(-c3ccc(O)cc3)c3ccccc23)cc1,-1.0,-4.5,-12.9,25.1,57.1*
Cc1cc(C)c(NC(=O)c2cn3c4c(c(N5CCN(C)CC5)c(F)cc4c2=O)OCC3C)c(C)c1 (centres undefined),43.3,5.1,19.2,9.5,34.1
CC(=O)Nc1cc2c(cc1NC(=O)Cn1nnc(-c3ccc(C)o3)n1)OCCO2,-32.6,1.6,-3.3,18.5,-8.3
COc1cccc(CNC(=O)C2CCCN(S(=O)(=O)c3cccc4nonc34)C2)c1 (centres undefined),-11.6,-5.0,5.5,-3.7,-1.4
c1ccc(COc2ccc(-c3sc(Nc4ccccc4)n[n+]3-c3ccccc3)cc2)cc1,16.5,-0.9,17.9,-2.2,32.3
O=C(Cc1csc(Nc2nc(=S)[nH]c3ccccc23)n1)N1CCN(c2cccc(Cl)c2)CC1,35.0,16.5,12.4,49.5,26.7
SMILES,Mdm2 MdmX PPI,SKKanGAS inh,CSC inhib,aSyn 5UTR inh,T cruzi inh
c1ccc(-c2nnc3sc(CN4CCc5ccccc54)cn23)cc1,11.1,9.2,75.6*,3.0,-28.8
O=C(Nc1ccc(Nc2ccccc2)cc1)Nc1ccccc1Cl,-83.0,14.5,100.4*,-226.9,4.3
O=C(N/N=C/c1ccccc1Cl)c1ccncc1,-0.6,-2.6,3.9,0.9,-5.6
O=C(Nc1cccc2ccccc12)C12CC3CC(C1)CC(n1cnc([N+](=O)[O-])n1)(C3)C2,18.3,-0.3,15.0,73.0*,43.8
COc1ccc(S(=O)(=O)Nc2cccc3c2O[C@H](CN(C)C(=O)Nc2ccccc2)[C@@H](C)CN([C@H](C)CO)C3=O)cc1,34.0,.,.,.,.
Clc1ccc(-c2cc3ccccc3nc2N2CCCC2)cc1,3.8,69.2*,27.5,12.5,9.5
O=C(Nc1ccc(-c2nc3ccccc3s2)cc1)C1=COCCO1,-21.0,7.5,35.0,94.2*,0.0
CC(=O)Nc1ccc(NC(=O)CCc2nc3sc4c(c3c(=O)[nH]2)CCCC4)cc1,11.2,19.6,.,6.8,-10.4
COc1ccc(Cl)cc1NC(=S)N(Cc1cccnc1)Cc1ccco1,0.7,1.9,13.4,4.1,66.2*
CCOc1ccc(NC(=O)CN(C)C(=O)c2cn(-c3ccc(F)cc3)nc2-c2cccc(OC)c2)cc1OCC,23.9,4.0,-13.0,8.7,10.5
O=C(Nc1ccncc1)Nc1cc(Cl)ccc1Cl,19.9,-13.1,9.0,-33.4,57.2*
COC(=O)c1cccc(N(CC(=O)NC2CCCCC2)C(=O)CNC(=O)c2cccs2)c1,25.3,4.4,-13.8,19.2,-15.5
COc1ccc(-c2noc(CCCC(=O)O)n2)cc1,-10.4,6.9,-6.4,89.0*,-4.0
CCn1c2ccccc2c2cc(CN3CCN(Cc4cc(OC)ccc4O)CC3)ccc21,38.2,-11.2,.,-21.1,71.9*
CC(C)CCCCCCNC(=S)Nc1ccc(S(=O)(=O)N2CCOCC2)cc1,29.3,-7.7,90.7*,31.8,5.4
COc1ccccc1Nc1ncnc2c1c(C)c(C)n2CCCN(C)C,43.7,-1.4,1.3,-28.7,57.8*
C#CCNC(=O)C1=C[C@H](c2csc3ccccc23)C[C@H](OCc2ccc(CO)cc2)O1,6.3,31.7,-8.1,1.4,24.6
CCOC(=O)c1cnc(-n2nc(C)cc2C)nc1Oc1ccccc1F,6.3,-7.9,-9.2,3.5,10.9
C/C=C1\COC(C(=O)NCc2ccccc2)(C(F)(F)F)C=C1C=C1CCCCC1 (centres undefined),20.5,28.2,1.0,-2.4,17.4
Cc1cccc(C)c1N=Nc1c(C)cc(O)cc1C,33.8,22.7,99.4*,5.2,-10.3
Cc1nc(N2CCC(C)CC2)c2oc3ccccc3c2n1,7.9,12.9,-5.1,29.2,-13.4
CC1(C)S[C@@H]2[C@H](NC(=O)C(NC(=O)N3CCNC3=O)c3ccccc3)C(=O)N2[C@H]1C(=O)O (some centres undefined),27.0,114.5*,-7.9,-0.7,-13.7
Cc1ccc(CSc2nnc(SCC(=O)N/N=C/c3ccc(C(=O)O)cc3)s2)cc1,1.3,0.5,0.9,69.5*,6.2
O=C(N/N=C/c1ccc([N+](=O)[O-])o1)c1ccc(NS(=O)(=O)c2cccs2)cc1,-0.7,72.5*,-17.0,-0.6,17.2
CCc1ccc(-c2csc(NC(=O)COC(=O)CCc3nc4ccccc4s3)n2)cc1,-186.3,7.6,7.0,-108.9,-3.5
Cc1ccc(Cl)cc1N1CCN(Cc2nnnn2Cc2ccco2)CC1,.,-4.4,18.5,-2.0,19.3
Cc1ccsc1C(=O)N1CCCC(C(=O)c2cc(F)ccc2F)C1 (centres undefined),3.8,2.6,-12.6,4.8,9.3
O=c1c2ccccc2sn1-c1cc(S(=O)(=O)N2CCOCC2)ccc1N1CCOCC1,-15.2,75.6*,.,31.5,22.3
